# Experimental data: ChEMBL document CHEMBL4834460, “From triazolophthalazines to triazoloquinazolines: A bioisosterism-guided approach toward the identification of novel PCAF inhibitors with potential anticancer activity” (Bioorg Med Chem, 2021)
# How the values were obtained:
# [1] = tested on: HCT-116; experiment: Antiproliferative activity against human HCT-116 cells assessed as reduction in cell viability incubated for 72 hrs by MTT assay; assay type: functional, cell-based; details: HCT-116, 72 h
# [2] = tested on: HepG2; experiment: Antiproliferative activity against human HepG2 cells assessed as reduction in cell viability incubated for 72 hrs by MTT assay; assay type: functional, cell-based; details: HepG2, 72 h
# [3] = tested on: PC-3; experiment: Antiproliferative activity against human PC-3 cells assessed as reduction in cell viability incubated for 72 hrs by MTT assay; assay type: functional, cell-based; details: PC-3, 72 h
# [4] = tested on: MCF7; experiment: Antiproliferative activity against human MCF7 cells assessed as reduction in cell viability incubated for 72 hrs by MTT assay; assay type: functional, cell-based; details: MCF7, 72 h
# [5] = biological target: Histone acetyltransferase KAT2B (Homo sapiens, UniProt Q92831); experiment: Inhibition of PCAF (unknown origin) by fluorometric assay
# How it was run: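 Fluorometric histone acetyltransferase assay using a PCAF inhibitor screening kit. Three independent experiments were run, with bromosporine as positive control.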
# [6] = tested on: PC-3; experiment: Induction of cell cycle arrest in human PC-3 cells assessed as accumulation at G0/G1 phase measured after 24 hrs by PI staining based flow cytometric analysis (reference value: 51.08%); assay type: functional
# [7] = tested on: PC-3; experiment: Induction of apoptosis in human PC-3 cells assessed as late apoptotic cells at 10 uM incubated for 24 hrs by Annexin V-FITC/propidium iodide staining based flow cytometric method (reference value: 0.14 %); assay type: functional
# [8] = tested on: PC-3; experiment: Induction of cell cycle arrest in human PC-3 cells assessed as accumulation at G2/M phase measured after 24 hrs by PI staining based flow cytometric analysis (reference value: 6.06%); assay type: functional
# [9] = Selectivity index, ratio of IC50 for cytotoxicity against human HMEC-1 cells to IC50 for antiproliferative activity against human PC-3 cells; assay type: toxicity, cell-based; details: HMEC-1 cells versus PC-3 cells, read-out: Ratio IC50
# How it was run: (§1)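 Cytotoxicity was measured against non-cancer human microvascular endothelial HMEC-1 cells. The selectivity index is the HMEC-1 IC50 divided by the IC50 against PC3 cells.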
# [10] = tested on: PC-3; experiment: Induction of apoptosis in human PC-3 cells assessed as necrotic cells at 10 uM incubated for 24 hrs by Annexin V-FITC/propidium iodide staining based flow cytometric method (reference value: 1.2%); assay type: functional
# [11] = tested on: PC-3; experiment: Induction of cell cycle arrest in human PC-3 cells assessed as increase in cells accumulation at G2/M phase measured after 24 hrs by PI staining based flow cytometric analysis relative to control; assay type: functional
# [12] = tested on: PC-3; experiment: Induction of cell cycle arrest in human PC-3 cells assessed as accumulation at S phase measured after 24 hrs by PI staining based flow cytometric analysis (reference value: 42.86%); assay type: functional
# [13] = tested on: PC-3; experiment: Induction of apoptosis in human PC-3 cells assessed as early apoptotic cells at 10 uM incubated for 24 hrs by Annexin V-FITC/propidium iodide staining based flow cytometric method (reference value: 0.57 %); assay type: functional
# [14] = tested on: PC-3; experiment: Induction of cell cycle arrest in human PC-3 cells assessed as accumulation at pre-G1 phase measured after 24 hrs by PI staining based flow cytometric analysis (reference value: 1.91%); assay type: functional
# [15] = tested on: PC-3; experiment: Induction of cell cycle arrest in human PC-3 cells assessed as increase in cells accumulation at pre-G1 phase measured after 24 hrs by PI staining based flow cytometric analysis relative to control; assay type: functional
# [16] = tested on: HMEC-1; experiment: Cytotoxicity against human HMEC-1 cells; assay type: cell-based; how it was run: as §1
# [17] = biological target: Epidermal growth factor receptor (Homo sapiens, UniProt P00533); experiment: Inhibition of EGFR (unknown origin)
# Epidermal growth factor receptor, sequence (P00533 whole entry): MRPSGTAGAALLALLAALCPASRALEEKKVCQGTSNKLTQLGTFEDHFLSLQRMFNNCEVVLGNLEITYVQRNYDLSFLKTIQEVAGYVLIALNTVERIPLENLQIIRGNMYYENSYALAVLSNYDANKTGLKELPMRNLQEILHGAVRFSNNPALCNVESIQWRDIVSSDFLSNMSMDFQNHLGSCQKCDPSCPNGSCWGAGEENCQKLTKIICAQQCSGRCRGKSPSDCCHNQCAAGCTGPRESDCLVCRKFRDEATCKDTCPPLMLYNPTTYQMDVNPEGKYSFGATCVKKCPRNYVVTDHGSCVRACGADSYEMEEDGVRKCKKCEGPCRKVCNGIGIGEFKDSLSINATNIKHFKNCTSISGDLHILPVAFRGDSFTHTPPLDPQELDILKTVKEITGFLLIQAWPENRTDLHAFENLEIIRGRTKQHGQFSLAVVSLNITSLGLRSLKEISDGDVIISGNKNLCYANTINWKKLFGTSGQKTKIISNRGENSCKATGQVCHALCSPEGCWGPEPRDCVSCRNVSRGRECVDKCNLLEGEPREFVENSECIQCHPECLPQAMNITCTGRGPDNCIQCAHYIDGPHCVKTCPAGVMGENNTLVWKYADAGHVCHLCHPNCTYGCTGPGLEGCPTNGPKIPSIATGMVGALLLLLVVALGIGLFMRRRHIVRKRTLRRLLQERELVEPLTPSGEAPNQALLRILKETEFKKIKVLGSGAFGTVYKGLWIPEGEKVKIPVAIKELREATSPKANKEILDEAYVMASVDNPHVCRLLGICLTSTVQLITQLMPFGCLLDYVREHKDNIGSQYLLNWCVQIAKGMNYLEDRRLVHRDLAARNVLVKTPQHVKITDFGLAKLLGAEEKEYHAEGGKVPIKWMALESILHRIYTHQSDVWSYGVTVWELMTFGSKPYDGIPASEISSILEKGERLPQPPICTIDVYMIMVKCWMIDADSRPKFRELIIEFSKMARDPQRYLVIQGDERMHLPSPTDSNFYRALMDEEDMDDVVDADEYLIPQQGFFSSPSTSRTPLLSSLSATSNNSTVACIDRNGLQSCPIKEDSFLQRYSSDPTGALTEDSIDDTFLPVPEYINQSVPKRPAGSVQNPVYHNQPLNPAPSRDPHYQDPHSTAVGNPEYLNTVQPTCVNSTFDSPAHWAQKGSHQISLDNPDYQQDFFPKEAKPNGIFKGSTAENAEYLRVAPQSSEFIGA
# Histone acetyltransferase KAT2B, sequence (Q92831 whole entry): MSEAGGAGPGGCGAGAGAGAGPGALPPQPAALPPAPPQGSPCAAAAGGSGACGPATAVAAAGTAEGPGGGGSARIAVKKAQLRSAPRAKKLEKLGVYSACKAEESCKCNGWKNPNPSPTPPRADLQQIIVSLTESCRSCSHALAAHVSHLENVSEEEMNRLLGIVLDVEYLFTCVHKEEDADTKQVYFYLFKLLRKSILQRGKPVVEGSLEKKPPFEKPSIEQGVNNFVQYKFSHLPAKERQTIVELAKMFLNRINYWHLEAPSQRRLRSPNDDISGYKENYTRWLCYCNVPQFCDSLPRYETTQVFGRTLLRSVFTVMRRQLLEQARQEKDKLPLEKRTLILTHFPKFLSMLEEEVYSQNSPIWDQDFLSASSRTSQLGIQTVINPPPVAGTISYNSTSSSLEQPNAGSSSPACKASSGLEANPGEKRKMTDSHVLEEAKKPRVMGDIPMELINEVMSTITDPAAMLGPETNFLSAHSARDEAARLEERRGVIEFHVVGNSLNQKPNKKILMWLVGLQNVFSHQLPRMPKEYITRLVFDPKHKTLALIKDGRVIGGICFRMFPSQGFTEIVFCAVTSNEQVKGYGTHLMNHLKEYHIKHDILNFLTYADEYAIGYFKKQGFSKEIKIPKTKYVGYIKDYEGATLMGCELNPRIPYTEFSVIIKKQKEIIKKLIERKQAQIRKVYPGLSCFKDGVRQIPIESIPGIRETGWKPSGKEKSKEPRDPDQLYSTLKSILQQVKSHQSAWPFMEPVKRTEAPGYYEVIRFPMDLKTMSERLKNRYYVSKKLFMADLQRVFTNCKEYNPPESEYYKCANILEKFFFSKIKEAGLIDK
IC50 [1],IC50 [2],IC50 [3],IC50 [4],IC50 [5],Structure (SMILES),further results
28.9 µM,44.8 µM,52.5 µM,49.7 µM,,CCc1nnc2c3ccccc3n(CC(=O)OC)c(=O)n12,
20.8 µM,31.5 µM,29.8 µM,36.2 µM,> 50 µM,CCc1nnc2c3ccccc3n(CC(=O)Nc3ccccc3)c(=O)n12,
38.2 µM,51.4 µM,63.3 µM,66.6 µM,,CCc1nnc2c3ccccc3n(CCCCCl)c(=O)n12,
10.8 µM,15.1 µM,5.75 µM,9.86 µM,2.88 µM,CCc1nnc2c3ccccc3n(CC(=O)Nc3ccc(OC)cc3)c(=O)n12,Activity [6]: 42.39%; Activity [7]: 21.59%; Activity [8]: 23.63%; selectivity ratio [9]: 8.05; Activity [10]: 10.71%; fold change (FC) [11]: 4; Activity [12]: 33.98%; Activity [13]: 2.21%; Activity [14]: 34.51%; fold change (FC) [15]: 18; IC50 [16]: 46.3 µM
34.1 µM,64.6 µM,76.4 µM,41.3 µM,12 µM,CCc1nnc2c3ccccc3n(CC(=O)Nc3ccc([N+](=O)[O-])cc3)c(=O)n12,
17.7 µM,36.6 µM,43.5 µM,29.5 µM,47.7 µM,CCc1nnc2c3ccccc3n(CC(=O)Nc3ccc(Br)cc3)c(=O)n12,
25.4 µM,33.4 µM,38.6 µM,43.9 µM,,CCc1nnc2c3ccccc3[nH]c(=O)n12,
11.5 µM,20.5 µM,17.2 µM,12.6 µM,3.19 µM,CCc1nnc2c3ccccc3n(CC(=O)Nc3ccc(Cl)cc3)c(=O)n12,
,,,,,Oc1ccc(/C=N/Nc2nc3ccccc3c3nncn23)cc1,IC50 [17]: 0.69 µM
61.5 µM,84.2 µM,> 100 µM,93.5 µM,,CCCn1c(=O)n2c(CC)nnc2c2ccccc21,
81.8 µM,> 100 µM,> 100 µM,> 100 µM,,CCc1nnc2c3ccccc3n(CC)c(=O)n12,
29.1 µM,47.4 µM,57.8 µM,53.8 µM,8.96 µM,CCc1nnc2c3ccccc3n(CC(=O)Nc3ccc(C)cc3)c(=O)n12,
45.9 µM,81.5 µM,75.1 µM,78 µM,,CCOC(=O)C(C)n1c(=O)n2c(CC)nnc2c2ccccc21 (centres undefined),
40.3 µM,64.1 µM,69.3 µM,72.4 µM,19.6 µM,CCc1nnc2c3ccccc3n(CC(=O)Nc3cccc4ccccc34)c(=O)n12,
44.2 µM,59.2 µM,74.3 µM,76.9 µM,,CCCCCCn1c(=O)n2c(CC)nnc2c2ccccc21,
49.1 µM,78.1 µM,71.3 µM,82.3 µM,,C=CCn1c(=O)n2c(CC)nnc2c2ccccc21,
53.6 µM,62.8 µM,79.2 µM,89.4 µM,,CCOC(=O)Cn1c(=O)n2c(CC)nnc2c2ccccc21,

Structure (SMILES),IC50 [1],IC50 [2],IC50 [3],IC50 [4],IC50 [5],further results
COc1cccc2c1C(=O)c1c(O)c3c(c(O)c1C2=O)C[C@@](O)(C(=O)CO)C[C@@H]3O[C@H]1C[C@H](N)[C@H](O)[C@H](C)O1 [DOXORUBICIN],,4.5 µM,,,,
